An excerpt weighted towards active compounds, which were near 4.3% of everything screened.
TAAR1 ag – human TAAR1 agonists, primary screen, Fluo-8 calcium fluorescence, CHO RD-HGA16 cells. Trace amine-associated receptor 1 (Homo sapiens), Q96RJ0. vehicle wells 0%, saturating PEA agonist 100%. activation, % at 3 µM. hit rate 0.99% among 360,000. AID 624467, 2012;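 active = activation above the mean activation of all test compounds in the run plus 3 SD, cut at about 38% in these data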
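System: CHO RD-HGA16 cells carrying human TAAR1 plus Gα16; Incubation: 17-24 h seeding, 75 min 37 °C dye, 30 min RT; Measured by: Fluo-8 fluorescence, 5 s baseline then 140 s kinetic read; Control set: DMSO and PEA EC100; Replication: single well for each compound.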
TAAR1 antagonist – human TAAR1 antagonists, primary screen, Fluo-8 calcium fluorescence, CHO RD-HGA16 cells; Trace amine-associated receptor 1 (Homo sapiens), Q96RJ0; antagonist; inhibition, % at 3 µM; hit rate 1.5% among 360,000; AID 624466, 2012;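 active = inhibition above a per-plate cutoff, the mean inhibition of test compounds on that plate plus 3 SD, cut at about 49% in these data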;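 note: 0% = DMSO plus EC80 beta-PEA response and 100% = DMSO alone without agonist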
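Test system: RD-HGA16 CHO cells with stable hTAAR1 and Gα16 / Probe or stimulus: EC80 β-phenethylamine stimulus / Times: seeding 17-24 h prior, 75-min 37 °C, 30-min RT dye loading / Detection: Fluo-8 calcium-sensitive fluorescence / Read-out basis: % inhibition scaled between DMSO and EC80 PEA controls / Repeats: singlicate, one well per test compound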
m5-HT2A agonist – mouse Htr2a agonists via beta-arrestin recruitment, primary screen, cell-based, luminescence; CHO-K1 mHTR2A beta-arrestin complementation; percent of 30 µM serotonin response; activation, % at 7.6 µM; hit rate 0.66% among 360,000; AID 624169, 2012;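 active = activation above a run cutoff, the mean activation of all tested compounds plus 3 SD, cut at about 14% in these data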;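 note: 0% = plate median of compound wells and 100% = 30 µM serotonin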
Beta2AR agonist – beta2AR agonists driving receptor internalization, primary screen, cell-based, FAP fluorogen, flow cytometry | Am2.2-beta2AR cells | AID 504454, 2011 | Beta-2 adrenergic receptor (Homo sapiens), P07550 | response, % (no concentration beside the values) | hit rate 0.43% among 340,000;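 active = response above a set limit, near 3 SD of response in nonfluorescent compounds, cut at about 42% in these data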
Target sequence (P07550 whole entry, looked up): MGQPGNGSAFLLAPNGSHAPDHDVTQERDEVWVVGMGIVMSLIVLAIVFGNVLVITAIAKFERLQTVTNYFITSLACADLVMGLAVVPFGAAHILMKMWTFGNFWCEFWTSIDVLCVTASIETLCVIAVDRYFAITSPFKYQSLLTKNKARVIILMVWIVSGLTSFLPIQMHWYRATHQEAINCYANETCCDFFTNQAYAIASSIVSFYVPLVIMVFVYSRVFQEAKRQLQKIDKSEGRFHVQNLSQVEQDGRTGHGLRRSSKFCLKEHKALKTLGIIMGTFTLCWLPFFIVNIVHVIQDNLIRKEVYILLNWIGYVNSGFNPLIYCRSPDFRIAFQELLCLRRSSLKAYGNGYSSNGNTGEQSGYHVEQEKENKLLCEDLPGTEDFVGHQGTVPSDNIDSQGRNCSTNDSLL
MC4R antagonist – MC4R antagonists of cAMP signaling, primary screen, cell-based, TR-FRET, antagonist arm of biased-ligand search; inhibition, % at 6.5 µM; AID 540295, 2011; MC4R-expressing cells, MTII-stimulated cAMP, LANCE TR-FRET; Melanocortin receptor 4 (Homo sapiens), P32245; hit rate 0.48% among 360,000;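 active = inhibition above its plate's cutoff, the mean of tested wells on that plate plus 3 SD, cut at about 29% in these data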;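 note: 0% = Melanotan II alone and 100% = Melanotan II plus saturating MCL0020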
Target sequence (P32245 whole entry, looked up): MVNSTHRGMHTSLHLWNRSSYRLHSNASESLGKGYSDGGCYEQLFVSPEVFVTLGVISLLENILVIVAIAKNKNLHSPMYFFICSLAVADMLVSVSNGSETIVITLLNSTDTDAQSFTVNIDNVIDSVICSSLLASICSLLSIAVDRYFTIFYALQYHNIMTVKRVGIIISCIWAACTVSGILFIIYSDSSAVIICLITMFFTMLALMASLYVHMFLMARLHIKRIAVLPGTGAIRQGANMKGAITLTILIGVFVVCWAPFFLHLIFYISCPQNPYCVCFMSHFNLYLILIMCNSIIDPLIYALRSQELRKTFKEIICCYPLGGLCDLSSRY
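system = U2OS cells with stable human MC4R expression | also added = Melanotan II challenge after compound preincubation | dosing = one concentration, 6.5 µM nominal | incubation = compound 30 min, challenge 1 h, detection 1 h | measured by = TR-FRET with Eu-cAMP and labeled anti-cAMP, 671 nm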
MC4R ag barr – MC4R agonists recruiting beta-arrestin, primary screen, cell-based, luminescence, agonist arm of biased-ligand search. AID 540308, 2011. hit rate 0.98% among 360,000. activation, % at 8.9 µM. U2OS MC4R beta-arrestin complementation; percent of melanotan II response, DMSO zero;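 active = activation above a per-plate cutoff, the mean activation of sample wells on that plate plus 3 SD, cut at about 8% in these data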
MC4R barr conf – MC4R beta-arrestin agonists, retest, confirmation, cell-based, luminescence, U2OS; shares compounds with MC4R ag barr; U2OS MC4R beta-arrestin recruitment; scaled DMSO 0%, Melanotan II 100%; activation, % at 8.9 µM; hit rate 31% among 2,400; AID 602192, 2012;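 active = mean activation across replicates above the hit cutoff set in the earlier primary screen, cut at about 8% in these data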
MOR DOR agonist – agonists of MOR-DOR heterodimerization, counter-screen for MC4R biased agonist project, cell-based, luminescence. shares compounds with MC4R ag barr. U2OS PathHunter beta-arrestin, beta-gal luminescence; percent of deltorphin B response, DMSO zero. activation, % at 9.2 µM. hit rate 5.8% among 2,400;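 active = mean activation across replicates exceeds the hit threshold derived in the earlier primary screen, cut at about 18% in these data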;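 note: 100% = deltorphin B at 0.9 µM final and 0% = DMSO alone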
An asterisk follows results filed as active; x = no result given.

SMILES | TAAR1 ag | TAAR1 antagonist | m5-HT2A agonist | Beta2AR agonist | MC4R antagonist | MC4R ag barr | MC4R barr conf | MOR DOR agonist
CCC(CC)C(=O)N(C)c1c(C)nc2c(OCC(=O)N(C)C)cccn12 | 0.0 | -0.6 | -1.3 | x | 1.0 | -0.6 | x | x
C/C(=N\Nc1ccc(S(N)(=O)=O)cc1[N+](=O)[O-])c1ccc2c(c1)OCO2 | 0.3 | -14.9 | 1.4 | 14.1 | 11.4 | 13.1* | 4.5 | 5.4
O=C(CCc1ccccn1)NC1CCCc2c1cnn2-c1ccc(F)cc1F (centres undefined) | -1.3 | -28.0 | -0.7 | -13.6 | 10.1 | -2.8 | x | x
Cc1ccc(NC(=O)c2ccc(OC(=O)CCN3C(=O)c4ccccc4C3=O)cc2)cc1 | 10.5 | 20.1 | -0.9 | -4.4 | 6.4 | 11.7* | 2.4 | 3.3
S=c1sscc1-c1ccccc1 | -1.0 | 11.4 | -5.2 | 3.8 | -6.4 | -1.9 | x | x
COc1ccc(C=NNC(=S)NC23CC4CC(CC(C4)C2)C3)cc1OC | 1.2 | -8.6 | 7.8 | 1.4 | 3.2 | -3.0 | x | x
O=C(c1ccoc1)N1CCN(c2cc(-c3cccnc3)nc3cc(-c4cccc(Cl)c4)nn23)CC1 | 4.7 | 41.4 | -5.8 | x | 19.8 | 10.8* | -0.3 | 3.3
COc1ccc(C(C)=O)cc1CSc1nc2ccccc2c(=O)n1-c1ccccc1 | 2.4 | -16.1 | 1.9 | 5.3 | -24.0 | 15.6* | 2.5 | 1.9
CCCOc1ccc2c(c1)C(=NN=C(N)N)c1cc(OCCC)ccc1-2 | 10.4 | -4.6 | -9.8 | 7.8 | 6.8 | 14.0* | 10.8* | 8.7
Cc1cc(N2CCCC2)nc(SCC(=O)c2ccccc2)n1 | 13.9 | 3.8 | 5.0 | -12.0 | -5.3 | -1.4 | x | x
C=C1C(=O)C23C(O)C1CCC2C12COC3(O)C(O)C1C(C)(C)CCC2O (centres undefined) | 4.9 | -25.9 | -4.3 | x | 2.7 | -0.5 | x | x
CCCCCCc1cc2cc(S(=O)(=O)c3ccc(C)cc3)c(=O)oc2cc1O | 3.4 | 25.3 | -1.4 | 1.5 | 4.5 | 22.0* | 9.6* | 5.7
CCN1CCCC1CNC(=O)c1ccc2c(c1)NC(=O)/C(=C\c1ccc(C)cc1)S2 (centres undefined) | 3.3 | 18.9 | -13.8 | 33.5 | 6.6 | 15.3* | 13.1* | 2.5
Cc1ccc(C)c(OCCC(=O)OCC(=O)NC(=O)NC2CCCC2)c1 | 1.7 | -5.9 | 7.8 | -3.9 | 7.6 | 13.9* | 3.1 | 8.0
Clc1ccc2c(c1)C(N1CCNCC1)Cc1ccccc1S2 (centres undefined) | x | x | -6.0 | 26.3 | -7.3 | 10.3* | 18.6* | 22.7*
CC(C)c1c(C(=O)N/N=C/c2ccc(OCc3ccccc3)cc2)nnn1-c1nonc1N | 14.7 | 21.8 | -0.6 | 10.0 | -1.2 | 14.1* | 3.5 | 5.7
COc1ccc(NC(=O)CN(C)C(=O)/C=C/c2ccc(S(=O)(=O)N3CCCCCC3)cc2)cc1 | -0.5 | 21.4 | -3.2 | -9.7 | -0.3 | 30.1* | 10.9* | 2.0
O=C(c1ccc(Cn2c(=O)[nH]c3ccccc3c2=O)cc1)N1CCN(c2ccccn2)CC1 | 9.7 | 41.8 | -4.6 | -0.4 | 7.0 | 0.4 | x | x
COc1ccc(CNC(=S)Nc2ccc3nc(N4CCOCC4)cc(C)c3c2)cc1 | 2.1 | -18.1 | -0.7 | 9.6 | 13.9 | 40.8* | 11.1* | 7.9
OCCNCc1ccc(-c2ccccc2)cc1 | 13.6 | -4.7 | 1.4 | 0.9 | 2.9 | -3.2 | x | x
Nc1nc(CN2CCN(Cc3ccccc3)CC2)nc(N2CCCc3ccccc32)n1 | 7.4 | -9.4 | -6.5 | -5.5 | -1.5 | 1.1 | x | x
O=C(NC1CCCC1)[C@@H]1CCCN1C(=O)[C@@H](NS(=O)(=O)c1ccc(F)cc1F)c1ccccc1 | 0.5 | -14.2 | x | x | x | x | x | x
O=C(c1ccc(CS(=O)Cc2ccc(Cl)cc2)o1)N1CCN(c2ccccn2)CC1 (centres undefined) | 9.7 | 5.5 | 5.5 | -17.5 | 12.2 | -2.0 | x | x
O=[N+]([O-])c1ccc(N2CCN(C(=S)Nc3ccccc3)CC2)cc1 | 2.7 | -5.8 | 8.4 | -3.4 | 14.6 | -1.8 | x | x
COc1cc2ccccc2cc1C(=O)OCC(=O)c1c(N)n(C)c(=O)n(C)c1=O | 12.7 | -3.9 | 8.3 | 4.2 | -2.1 | -1.7 | x | x
SMILES | TAAR1 ag | TAAR1 antagonist | m5-HT2A agonist | Beta2AR agonist | MC4R antagonist | MC4R ag barr | MC4R barr conf | MOR DOR agonist
COc1cc(NC(=O)COc2ccccc2[N+](=O)[O-])ccc1NC(=O)c1cccs1 | 3.0 | -14.1 | 1.7 | 4.8 | -4.3 | 38.4* | 18.1* | 10.1
Cn1cccc1C(=O)NC(=O)COC(=O)c1ccc(S(C)(=O)=O)c([N+](=O)[O-])c1 | x | x | 1.2 | 16.0 | -17.4 | -1.7 | x | x
COc1ccc(CN(C)C(=O)[C@H](Cc2ccccc2)NC(=O)c2ccco2)c(OC)c1 | 21.3 | 39.8 | -0.7 | 12.5 | -3.2 | -2.7 | x | x
CN1CCN(C(=O)CSc2nc3ccc(NC(=O)c4ccccc4F)cc3s2)CC1 | 4.7 | -9.0 | 1.7 | -5.8 | -4.3 | -0.9 | x | x
Cc1nn(CC(C)C(=O)N2CCN(S(=O)(=O)c3ccc(Cl)cc3)CC2)c(C)c1C (centres undefined) | 1.2 | 3.1 | 4.4 | 14.5 | 4.2 | -1.8 | x | x
CCCCC(=O)Nc1sc2c(c1C(=O)OCC)CCC(C=O)=C2Cl | x | x | 0.4 | -14.5 | 14.7 | 10.5* | 6.8 | 4.9
N#C/C(=C\c1ccc([N+](=O)[O-])o1)C(=O)Nc1ccc(F)cc1 | 2.6 | 12.9 | 4.7 | -59.5 | 13.1 | 12.2* | 13.5* | 14.3
CCN(CC)c1nc(OCCNC(=O)Nc2ccccc2)nc(N(CC)CC)n1 | 3.5 | 25.7 | 8.1 | 0.2 | -0.5 | 13.0* | 2.5 | 7.5
COC(=O)c1cc(-c2ccc(C)o2)nc2ccccc12 | 0.6 | -9.4 | 2.0 | 0.6 | 21.8 | 1.2 | x | x
Cc1nn(-c2ccccc2)c2sc(C(=O)NNC(=O)COc3cccc4ccccc34)cc12 | 4.3 | 15.1 | 0.6 | -0.3 | 4.3 | 24.6* | 6.2 | 4.4
O=S(=O)(Nc1ccc(-n2cccc2)cc1)c1ccc(Cl)cc1Cl | 20.3 | 35.6 | 2.6 | -0.4 | 3.1 | 11.1* | 6.5 | 6.0
O=C(Nc1cnn(Cc2ccc(Cl)cc2Cl)c1)c1cc(-c2cccs2)on1 | 14.8 | 26.8 | -0.3 | -6.5 | -0.9 | 20.7* | 2.2 | 4.2
Cc1c(Cl)cnc(NC(=O)COC(=O)Cc2coc3ccc4ccccc4c23)c1Cl | -0.7 | -10.9 | -0.8 | 3.1 | 4.8 | 0.1 | x | x
